Source: ChEMBL document CHEMBL1795234, “Practical synthesis, anticonvulsant, and antimicrobial activity of N-allyl and N-propargyl di(indolyl)indolin-2-ones” (2011)

Assays:
Format in all cases: functional
[1] = system: Escherichia coli; test: Antibacterial activity against Escherichia coli K12 at 20 ug/ml after 24 hrs by cup plate method; conditions: K-12, 24 h, read-out: IZ
Method in brief: (§1)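 Cup-plate (well diffusion) on Mueller-Hinton agar; compounds at 20 µg/mL in methanol, 20 µL per well; one well with 20 µL methanol as solvent control; Amikacin standard run alike. Held in refrigerator 1 h for diffusion, then incubated 24 h at 37 °C; zone of inhibition around cup measured.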

[2] = system: Mus musculus; test: Anticonvulsant activity against maximum electric shock-induced seizure in Swiss albino mouse assessed as time spent in tonic clonus phase at 20 mg/kg, ip administered 30 mins before seizure induction by electroconvulsiometer analysis; conditions: route intraperitoneal
Method in brief: (§2)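 Inbred Swiss albino mice, both sexes, 25–30 g, 7-day adaptation, groups of 5, each used once, tested 10:00–16:00. Compound suspended in 0.5% Tween 80, 20 mg/kg ip 30 min before maximal electroshock; vehicle control group and ip phenytoin 20 mg/kg standard. Seconds spent in flexion, extensor and clonus phases recorded, mean ± SEM.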

[3] = system: Mus musculus; test: Anticonvulsant activity against maximum electric shock-induced seizure in Swiss albino mouse assessed as time spent in tonic extensor phase at 20 mg/kg, ip administered 30 mins before seizure induction by electroconvulsiometer analysis; conditions: route intraperitoneal; method in brief: as §2
[4] = system: Mus musculus; test: Anticonvulsant activity against maximum electric shock-induced seizure in Swiss albino mouse assessed as time spent in tonic flexion phase at 20 mg/kg, ip administered 30 mins before seizure induction by electroconvulsiometer analysis; conditions: route intraperitoneal; method in brief: as §2
[5] = system: Candida albicans; test: Antifungal activity against Candida albicans ATCC 10231 at 20 ug/ml after 24 hrs by cup plate method; conditions: ATCC 10231, 24 h, read-out: IZ
Method in brief: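 C. albicans spores inoculated into lukewarm Sabouraud dextrose agar (pH 5.4, autoclaved 121 °C 15 min) and poured; cups filled with compound at 20 µg/mL, methanol solvent control, Ketoconazole standard. Kept refrigerated 1 h for diffusion, then incubated 24 h at 28 °C; zone of inhibition read.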

[6] = system: Staphylococcus aureus; test: Antibacterial activity against methicillin-sensitive Staphylococcus aureus 22 at 20 ug/ml after 24 hrs by cup plate method; conditions: Staphylococcus aureus, 22, 24 h; read-out: IZ; method in brief: as §1

Row | Compound | zone of inhibition at 20 µg/mL [1] [mm] | Time [2] [s] | Time [3] [s] | Time [4] [s] | zone of inhibition at 20 µg/mL [5] [mm] | zone of inhibition at 20 µg/mL [6] [mm]
1 | C=CCn1cc(C2(c3cn(CC=C)c4ccc(OC)cc34)C(=O)Nc3ccc(Br)cc32)c2cc(OC)ccc21 | 14 | 3.4 | 39.2 | 4.8 | 14 | 15
2 | C=CCn1cc(C2(c3cn(CC=C)c4ccccc34)C(=O)Nc3ccccc32)c2ccccc21 | 12 | 3.6 | 48 | 5.8 | 11 | 12
3 | NCC[C@H](O)C(=O)N[C@@H]1C[C@H](N)[C@@H](O[C@H]2O[C@H](CN)[C@@H](O)[C@H](O)[C@H]2O)[C@H](O)[C@H]1O[C@H]1O[C@H](CO)[C@@H](O)[C@H](N)[C@H]1O [AMIKACIN] | 18 | – | – | – | – | 17
4 | C=CCn1cc(C2(c3cn(CC=C)c4ccc(OC)cc34)C(=O)Nc3ccc(Cl)cc32)c2cc(OC)ccc21 | 11 | 3.4 | 31.6 | 5.8 | 10 | 10
5 | CC(C)=CCn1cc(C2(c3cn(CC=C(C)C)c4ccc(Br)cc34)C(=O)Nc3ccccc32)c2cc(Br)ccc21 | 12 | 3.4 | 39.6 | 4.8 | 12 | 14
6 | C=CCn1cc(C2(c3cn(CC=C)c4ccc(OC)cc34)C(=O)Nc3ccccc32)c2cc(OC)ccc21 | 10 | 3.2 | 31.8 | 4.8 | 14 | 12
7 | C#CCN1C(=O)C(c2cn(CC#C)c3ccccc23)(c2cn(CC#C)c3ccccc23)c2ccccc21 | 10 | 3.6 | 31.8 | 5.4 | 12 | 10
8 | C#CCn1c(C)c(C2(c3c(C)n(CC#C)c4ccccc34)C(=O)Nc3ccccc32)c2ccccc21 | 15 | 2.8 | 31.6 | 5.4 | 15 | 15
9 | O=C1NC(=O)C(c2ccccc2)(c2ccccc2)N1 [PHENYTOIN] | – | 3.4 | 43 | 5.6 | – | –
10 | O=C1Nc2ccccc2C1(c1cn(C/C=C/c2ccccc2)c2ccccc12)c1cn(C/C=C/c2ccccc2)c2ccccc12 | 14 | 3.6 | 39.6 | 4.8 | 13 | 10
11 | CC(=O)N1CCN(c2ccc(OCC3COC(Cn4ccnc4)(c4ccc(Cl)cc4Cl)O3)cc2)CC1 (centres undefined) [KETOCONAZOLE] | – | – | – | – | 16 | –
12 | C#CCn1cc(C2(c3cn(CC#C)c4ccccc34)C(=O)N(Cc3ccccc3)c3ccccc32)c2ccccc21 | 17 | 3.2 | 39.2 | 4.8 | 13 | 15
13 | C=CCn1cc(C2(c3cn(CC=C)c4ccccc34)C(=O)Nc3ccc([N+](=O)[O-])cc32)c2ccccc21 | 10 | 3.4 | 39.2 | 4.8 | 15 | 10
14 | C=CCn1cc(C2(c3cn(CC=C)c4ccc(OC)cc34)C(=O)N(CC(=O)OCC)c3ccccc32)c2cc(OC)ccc21 | 14 | 3.4 | 31.6 | 4.8 | 10 | 12
15 | C#CCN1C(=O)C(c2cn(CC=C(C)C)c3ccc(Br)cc23)(c2cn(CC=C(C)C)c3ccc(Br)cc23)c2ccccc21 | 15 | 2.8 | 31.6 | 5.4 | 10 | 15
16 | C#CCn1cc(C2(c3cn(CC#C)c4ccccc34)C(=O)Nc3ccccc32)c2ccccc21 | 10 | 3.2 | 39.2 | 4.8 | 12 | 11
